Test results published in ChEMBL document CHEMBL4619807, “Exploration of Alternative Scaffolds for P2Y14 Receptor Antagonists Containing a Biaryl Core” (J Med Chem, 2020).
In brackets after ≈: the same amount, converted by molar mass. Blank lines part the entries; values can stand above or below the compound they belong to. Activity calls are given as the source filed them. The calls are words filed in the database; no cut-off is given here.

What was measured:
[1] = Stability in mouse plasma assessed as compound remaining level at 120 mins; assay type: ADME, cell-free; conditions: 2 h
[2] = Cmax in rat at 10 mg/kg, ip after 3 to 4 hrs; assay type: ADME, organism-based; parameters: dose 10 mg/kg, route intraperitoneal; conditions: in vivo
In short: (§1)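 Rats dosed intraperitoneally at 1, 3 and 10 mg/kg and intravenously at 0.5 mg/kg. Solubilizing vehicle was aqueous DMSO. Plasma concentrations followed over time up to 12 h. Bioavailability derived from ip exposure relative to the iv dose.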

[3] = target: T1, P2Y purinoceptor 14 (Homo sapiens, UniProt Q15391); assay: cell-based
T1 sequence (Q15391 whole entry): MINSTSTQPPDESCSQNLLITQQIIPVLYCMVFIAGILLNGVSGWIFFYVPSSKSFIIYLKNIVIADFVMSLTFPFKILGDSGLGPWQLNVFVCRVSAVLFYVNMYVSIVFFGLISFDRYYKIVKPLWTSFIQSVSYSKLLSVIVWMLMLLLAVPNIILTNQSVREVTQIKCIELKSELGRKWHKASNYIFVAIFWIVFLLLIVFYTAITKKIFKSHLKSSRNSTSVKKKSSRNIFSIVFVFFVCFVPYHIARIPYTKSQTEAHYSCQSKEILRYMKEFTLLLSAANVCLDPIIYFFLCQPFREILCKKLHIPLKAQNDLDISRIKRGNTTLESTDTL

[4] = Bioavailability in rat at 1 to 10 mg/kg, ip; assay type: ADME, organism-based; conditions: in vivo; in short: as §1
[5] = Drug level in rat at 10 mg/kg, ip after 12 hrs; assay type: ADME, organism-based; conditions: in vivo; in short: as §1
[6] = Plasma concentration in rat at 1 mg/kg, ip after 4 hrs; assay type: ADME, organism-based; in short: as §1
[7] = Aqueous solubility at pH 7.4 by pION method; assay type: physicochemical
In short: (§2)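 Equilibrium aqueous solubility measured by the pION method at pH 4.0 and at pH 7.4, in μg/mL; mean ± SD.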

[8] = target: T1, P2Y purinoceptor 14; assay: cell-based; remark: listed apart in the source
[9] = Tmax in rat at 10 mg/kg, ip; assay type: ADME, organism-based; conditions: in vivo; in short: as §1
[10] = Half life in human liver microsomes; assay type: ADME, Microsome
[11] = target: T1, P2Y purinoceptor 14; assay: cell-based; remark: listed apart in the source
[12] = Stability in human plasma assessed as compound remaining level at 120 mins; assay type: ADME, cell-free; conditions: 2 h
[13] = test system: Mus musculus; assay: Antiasthmatic activity in Aspergillus oryzae protease-mediated C57BL/6J mouse model of allergic asthma assessed as reduction in eosinophil infiltration in bronchoalveolar lavage fluid at 10 mg/kg, ip dosed 30 mins before OVA aerosol challenge and measured 2 days post-challenge by cell differential count assay; assay type: functional, organism-based
[14] = Half life in rat liver microsomes; assay type: ADME, Microsome
[15] = Plasma concentration in rat at 1 mg/kg, ip after 2 hrs; assay type: ADME, organism-based; in short: as §1
[16] = Half life in mouse liver microsomes; assay type: ADME, Microsome
[17] = Aqueous solubility at pH 4 by pION method; assay type: physicochemical; in short: as §2
[18] = Half life in rat at 1 mg/kg, ip; assay type: ADME, organism-based; conditions: in vivo
[19] = test system: HepG2; assay: Toxicity in human HepG2 cells; assay type: cell-based
[20] = Solubility in 10% DMSO in water; assay type: physicochemical; conditions: buffer
In short: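 Compound dissolved in DMSO without basification, then diluted with water to 10% DMSO at 1 mg/mL. Solubility was judged by the absence of precipitation on dilution.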

[21] = Lipophilicity, change in Constant K of the compound by RP-HPLC analysis relative to PPTN; assay type: physicochemical
In short: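 Lipophilicity taken from reversed-phase HPLC retention time on a C18 column. Elution used a 20 min gradient of 10 to 100% acetonitrile in 10 mM triethylammonium acetate. Reported as Δk against the reference antagonist.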

[22] = Half life in rat at 0.5 mg/kg, iv; assay type: ADME, organism-based; conditions: in vivo
[23] = target: T2, P2Y purinoceptor 14 (Mus musculus, UniProt Q9ESG6); assay: Inhibition of MRS4174 binding to mouse P2Y14R expressed in HEK293 cells pre-incubated for 30 mins before MRS4174 addition and further incubated for 30 mins by flow cytomtery based competitive fluorescence assay; assay type: cell-based
T2 sequence (Q9ESG6 whole entry): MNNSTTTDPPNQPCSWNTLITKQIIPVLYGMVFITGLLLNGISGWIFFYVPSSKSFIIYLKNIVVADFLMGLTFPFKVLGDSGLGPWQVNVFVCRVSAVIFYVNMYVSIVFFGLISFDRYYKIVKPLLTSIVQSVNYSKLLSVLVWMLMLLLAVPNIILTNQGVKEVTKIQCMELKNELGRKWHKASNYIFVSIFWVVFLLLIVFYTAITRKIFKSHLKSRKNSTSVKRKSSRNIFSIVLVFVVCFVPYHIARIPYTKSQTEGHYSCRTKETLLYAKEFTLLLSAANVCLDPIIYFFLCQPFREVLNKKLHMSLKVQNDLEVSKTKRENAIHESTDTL
In short: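 Competitive whole-cell binding in HEK293 cells stably expressing N-terminally HA-tagged mouse P2Y14R, grown in a 24-well plate to 80–90% confluency. Antagonist given at 1 nM–100 μM in serum-containing EMEM for 30 min at 37 °C, then tracer added at 20 nM final for 30 min.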

[24] = target: 5-hydroxytryptamine receptor 1D (Homo sapiens, UniProt P28221); assay: Binding affinity to 5HT1D receptor (unknown origin)
5-hydroxytryptamine receptor 1D, sequence (P28221 whole entry): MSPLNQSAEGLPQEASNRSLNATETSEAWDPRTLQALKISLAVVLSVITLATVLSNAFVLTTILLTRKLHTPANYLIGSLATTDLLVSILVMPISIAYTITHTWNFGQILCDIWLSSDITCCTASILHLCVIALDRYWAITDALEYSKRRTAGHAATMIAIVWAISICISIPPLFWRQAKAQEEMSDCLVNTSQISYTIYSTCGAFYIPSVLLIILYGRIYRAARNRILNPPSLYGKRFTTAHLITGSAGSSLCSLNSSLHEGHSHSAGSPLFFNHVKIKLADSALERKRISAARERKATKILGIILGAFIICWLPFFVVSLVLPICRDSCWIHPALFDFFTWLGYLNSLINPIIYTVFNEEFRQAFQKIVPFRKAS

[25] = Unbound fraction in mouse plasma; assay type: ADME, cell-free
In short: (§3)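 Plasma protein binding measured at 10 μM compound in human and mouse plasma, expressed as percent unbound (mean ± SD). Verapamil and warfarin were positive controls.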

[26] = target: T3, Cannabinoid receptor 2 (Homo sapiens, UniProt P34972); assay: Agonist activity at CB2 receptor (unknown origin)
T3 sequence (P34972 whole entry): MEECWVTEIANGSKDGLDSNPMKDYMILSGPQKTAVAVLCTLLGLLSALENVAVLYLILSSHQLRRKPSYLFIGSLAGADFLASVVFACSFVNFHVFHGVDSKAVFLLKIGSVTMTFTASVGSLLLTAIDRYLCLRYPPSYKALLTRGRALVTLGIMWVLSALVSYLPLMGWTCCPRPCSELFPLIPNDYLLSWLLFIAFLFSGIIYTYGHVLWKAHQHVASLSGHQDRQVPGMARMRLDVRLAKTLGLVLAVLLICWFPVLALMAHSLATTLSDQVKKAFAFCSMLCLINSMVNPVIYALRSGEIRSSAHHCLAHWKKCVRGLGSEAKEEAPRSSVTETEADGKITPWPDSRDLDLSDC
In short: (§4)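 Tested through the Psychoactive Drug Screening Program as functional agonist and antagonist at CB1 and CB2 cannabinoid receptors, with an upper test concentration of 10 μM.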

[27] = target: T4, Cannabinoid receptor 1 (Homo sapiens, UniProt P21554); assay: Antagonist activity at CB1 receptor (unknown origin); in short: as §4
T4 sequence (P21554 whole entry): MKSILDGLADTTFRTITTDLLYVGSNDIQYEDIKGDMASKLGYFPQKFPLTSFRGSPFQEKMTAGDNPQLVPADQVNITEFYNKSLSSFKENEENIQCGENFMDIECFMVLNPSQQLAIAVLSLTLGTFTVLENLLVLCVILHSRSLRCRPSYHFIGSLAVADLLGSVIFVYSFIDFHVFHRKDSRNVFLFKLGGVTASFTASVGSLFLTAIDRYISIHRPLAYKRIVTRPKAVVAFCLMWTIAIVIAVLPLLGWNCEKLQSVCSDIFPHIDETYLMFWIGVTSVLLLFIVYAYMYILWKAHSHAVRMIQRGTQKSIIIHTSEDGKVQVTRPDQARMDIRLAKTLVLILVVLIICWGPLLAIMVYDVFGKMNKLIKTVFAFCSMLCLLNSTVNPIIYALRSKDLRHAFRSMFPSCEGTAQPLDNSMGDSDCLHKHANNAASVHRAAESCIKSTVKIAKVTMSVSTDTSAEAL

[28] = target: T4, Cannabinoid receptor 1; assay: Agonist activity at CB1 receptor (unknown origin); in short: as §4
[29] = target: T3, Cannabinoid receptor 2; assay: Antagonist activity at CB2 receptor (unknown origin); in short: as §4
[30] = target: Delta-type opioid receptor (Homo sapiens, UniProt P41143); assay: Binding affinity to DOR (unknown origin)
Delta-type opioid receptor, sequence (P41143 whole entry): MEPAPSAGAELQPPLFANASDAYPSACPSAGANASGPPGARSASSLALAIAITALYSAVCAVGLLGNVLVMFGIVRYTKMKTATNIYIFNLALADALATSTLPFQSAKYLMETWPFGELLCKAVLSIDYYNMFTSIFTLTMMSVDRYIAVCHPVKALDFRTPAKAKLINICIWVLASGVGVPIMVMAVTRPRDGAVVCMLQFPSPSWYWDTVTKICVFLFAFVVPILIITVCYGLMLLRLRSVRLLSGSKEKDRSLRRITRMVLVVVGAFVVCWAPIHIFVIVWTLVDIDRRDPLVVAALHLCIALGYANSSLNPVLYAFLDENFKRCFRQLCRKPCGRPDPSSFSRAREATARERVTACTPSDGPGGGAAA

[31] = Unbound fraction in human plasma; assay type: ADME, cell-free; in short: as §3
[32] = target: T1, P2Y purinoceptor 14; assay: Inhibition of MRS4174 binding to human P2Y14R expressed in CHO cells pre-incubated for 30 mins before MRS4174 addition and further incubated for 30 mins at pH 7.4 by flow cytomtery based competitive fluorescence assay; assay type: cell-based
[33] = target: Cytochrome P450 2C9 (Homo sapiens, UniProt P11712); assay: Inhibition of CYP2C9 (unknown origin); assay type: ADME
Cytochrome P450 2C9, sequence (P11712 whole entry): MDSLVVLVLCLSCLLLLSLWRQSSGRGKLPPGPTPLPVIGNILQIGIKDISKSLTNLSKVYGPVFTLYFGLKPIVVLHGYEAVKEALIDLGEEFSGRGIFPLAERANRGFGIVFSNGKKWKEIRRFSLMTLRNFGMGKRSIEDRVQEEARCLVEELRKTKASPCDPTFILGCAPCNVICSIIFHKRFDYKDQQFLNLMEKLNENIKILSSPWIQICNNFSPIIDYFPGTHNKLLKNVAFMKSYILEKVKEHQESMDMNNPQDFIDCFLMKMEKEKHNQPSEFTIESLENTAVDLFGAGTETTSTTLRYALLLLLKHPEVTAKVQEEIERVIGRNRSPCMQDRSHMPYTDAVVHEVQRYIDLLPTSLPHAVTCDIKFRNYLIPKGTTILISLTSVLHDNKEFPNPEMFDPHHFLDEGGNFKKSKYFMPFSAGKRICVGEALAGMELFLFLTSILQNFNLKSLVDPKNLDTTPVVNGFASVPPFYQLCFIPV

[34] = Stability in rat plasma assessed as compound remaining level at 120 mins; assay type: ADME, cell-free; conditions: 2 h
[35] = Stability in simulated intestinal fluid assessed as compound remaining level at 120 mins; assay type: physicochemical; conditions: simulated gi fluid, 2 h
[36] = Stability in simulated gastric fluid assessed as compound remaining level at 120 mins; assay type: physicochemical; conditions: simulated gi fluid, 2 h
[37] = target: Voltage-gated inwardly rectifying potassium channel KCNH2 (Homo sapiens, UniProt Q12809); assay: Inhibition of human ERG
Voltage-gated inwardly rectifying potassium channel KCNH2, sequence (Q12809 whole entry): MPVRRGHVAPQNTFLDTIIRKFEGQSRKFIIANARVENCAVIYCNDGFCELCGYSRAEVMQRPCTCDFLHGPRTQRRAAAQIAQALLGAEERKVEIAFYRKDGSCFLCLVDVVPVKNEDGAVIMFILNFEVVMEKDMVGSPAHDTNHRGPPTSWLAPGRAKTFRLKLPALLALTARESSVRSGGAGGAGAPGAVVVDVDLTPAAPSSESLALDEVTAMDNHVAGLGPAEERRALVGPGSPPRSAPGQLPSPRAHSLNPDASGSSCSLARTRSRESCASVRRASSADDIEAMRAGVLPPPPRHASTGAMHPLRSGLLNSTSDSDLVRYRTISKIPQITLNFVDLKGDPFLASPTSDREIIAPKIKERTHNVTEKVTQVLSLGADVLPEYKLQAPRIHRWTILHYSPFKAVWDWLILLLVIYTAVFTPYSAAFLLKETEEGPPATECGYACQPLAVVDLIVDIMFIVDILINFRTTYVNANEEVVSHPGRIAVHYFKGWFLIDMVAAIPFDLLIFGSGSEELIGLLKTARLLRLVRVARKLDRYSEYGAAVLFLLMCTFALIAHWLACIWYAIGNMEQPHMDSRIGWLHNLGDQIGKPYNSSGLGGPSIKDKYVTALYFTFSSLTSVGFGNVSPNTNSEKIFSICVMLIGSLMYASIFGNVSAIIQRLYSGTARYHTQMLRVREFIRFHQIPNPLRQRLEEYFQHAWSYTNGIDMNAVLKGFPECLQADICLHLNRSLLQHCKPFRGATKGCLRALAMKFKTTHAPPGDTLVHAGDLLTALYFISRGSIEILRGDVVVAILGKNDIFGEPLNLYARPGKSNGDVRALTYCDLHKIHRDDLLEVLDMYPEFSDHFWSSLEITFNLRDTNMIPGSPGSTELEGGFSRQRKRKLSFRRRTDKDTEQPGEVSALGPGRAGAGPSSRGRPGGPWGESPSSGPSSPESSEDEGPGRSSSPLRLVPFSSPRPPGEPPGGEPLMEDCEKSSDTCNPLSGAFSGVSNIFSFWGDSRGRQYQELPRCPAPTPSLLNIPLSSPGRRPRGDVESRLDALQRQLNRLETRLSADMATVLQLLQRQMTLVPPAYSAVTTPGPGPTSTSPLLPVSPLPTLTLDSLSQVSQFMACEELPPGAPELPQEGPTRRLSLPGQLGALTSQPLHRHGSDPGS

[38] = target: Cytochrome P450 2D6 (Homo sapiens, UniProt P10635); assay: Inhibition of CYP2D6 (unknown origin); assay type: ADME
Cytochrome P450 2D6, sequence (P10635 whole entry): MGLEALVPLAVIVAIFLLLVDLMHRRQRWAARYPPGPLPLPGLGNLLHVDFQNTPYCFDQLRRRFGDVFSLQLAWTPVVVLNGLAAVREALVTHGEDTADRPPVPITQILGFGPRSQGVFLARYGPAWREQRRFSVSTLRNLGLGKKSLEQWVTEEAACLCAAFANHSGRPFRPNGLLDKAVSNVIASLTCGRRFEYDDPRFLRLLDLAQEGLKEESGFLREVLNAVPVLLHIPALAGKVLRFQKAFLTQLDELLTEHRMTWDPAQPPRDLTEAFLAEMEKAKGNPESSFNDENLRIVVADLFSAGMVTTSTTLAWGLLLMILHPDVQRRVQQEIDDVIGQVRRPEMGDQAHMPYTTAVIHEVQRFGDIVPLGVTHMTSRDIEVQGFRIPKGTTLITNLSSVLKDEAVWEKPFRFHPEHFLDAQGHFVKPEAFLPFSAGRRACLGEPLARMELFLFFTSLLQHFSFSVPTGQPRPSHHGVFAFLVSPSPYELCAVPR

[39] = target: Cytochrome P450 2C19 (Homo sapiens, UniProt P33261); assay: Inhibition of CYP2C19 (unknown origin); assay type: ADME
Cytochrome P450 2C19, sequence (P33261 whole entry): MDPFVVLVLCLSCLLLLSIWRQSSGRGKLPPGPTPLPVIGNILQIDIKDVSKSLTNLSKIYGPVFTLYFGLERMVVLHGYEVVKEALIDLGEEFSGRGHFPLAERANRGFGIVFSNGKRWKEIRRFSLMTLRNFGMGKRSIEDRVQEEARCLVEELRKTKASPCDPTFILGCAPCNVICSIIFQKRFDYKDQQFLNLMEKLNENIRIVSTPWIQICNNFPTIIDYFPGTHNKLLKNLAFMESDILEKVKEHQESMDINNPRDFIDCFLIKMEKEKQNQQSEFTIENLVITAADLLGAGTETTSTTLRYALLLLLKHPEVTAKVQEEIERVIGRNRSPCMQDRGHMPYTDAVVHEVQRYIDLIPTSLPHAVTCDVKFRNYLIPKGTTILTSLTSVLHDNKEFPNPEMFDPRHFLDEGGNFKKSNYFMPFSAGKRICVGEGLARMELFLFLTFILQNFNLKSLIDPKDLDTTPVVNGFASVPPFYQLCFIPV

[40] = Permeability from apical to basolateral side in human Caco2 cells; assay type: ADME, cell-based; conditions: caco-2
[41] = target: Translocator protein (Homo sapiens, UniProt P30536); assay: Binding affinity to TSPO receptor (unknown origin)
Translocator protein, sequence (P30536 whole entry): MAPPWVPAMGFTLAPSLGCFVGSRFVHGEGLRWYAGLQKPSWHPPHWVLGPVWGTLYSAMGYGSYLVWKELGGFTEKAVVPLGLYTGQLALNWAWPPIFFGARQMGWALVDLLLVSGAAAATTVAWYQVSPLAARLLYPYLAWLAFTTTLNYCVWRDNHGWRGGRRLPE

[42] = target: D(1B) dopamine receptor (Homo sapiens, UniProt P21918); assay: Binding affinity to dopamine D5 receptor (unknown origin)
D(1B) dopamine receptor, sequence (P21918 whole entry): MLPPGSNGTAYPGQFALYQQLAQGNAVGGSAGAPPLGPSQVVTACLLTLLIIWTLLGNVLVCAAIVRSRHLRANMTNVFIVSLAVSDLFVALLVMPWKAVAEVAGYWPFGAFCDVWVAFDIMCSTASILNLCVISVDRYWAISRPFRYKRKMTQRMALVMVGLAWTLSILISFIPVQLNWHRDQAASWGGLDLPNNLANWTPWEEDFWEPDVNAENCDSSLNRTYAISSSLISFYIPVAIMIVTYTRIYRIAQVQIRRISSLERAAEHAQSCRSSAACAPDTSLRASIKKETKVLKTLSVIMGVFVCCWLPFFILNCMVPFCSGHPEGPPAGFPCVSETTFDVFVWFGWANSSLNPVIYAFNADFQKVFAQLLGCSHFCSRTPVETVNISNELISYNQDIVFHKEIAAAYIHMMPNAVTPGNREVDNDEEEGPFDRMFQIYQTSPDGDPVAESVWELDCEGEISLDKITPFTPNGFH

Structure (SMILES): O=C(O)c1cc(-c2ccc(C34CCN(CC3)CC4)cc2)c2ccc(-c3ccc(C(F)(F)F)cc3)cc2c1
Stability [1]: 100%
Cmax [2]: 900 ng/mL
IC50 [3]: 84.5 nM
bioavailability [4]: 100%
Drug uptake [5]: 200 to 400 ng/kg
concentration at 4 h [6]: 292 nM
solubility ([7]; aqueous, read-out: solubility): 0.44 to 0.55 µg/mL (≈ 0.877 to 1.1 µM)
IC50 [8]: 57 nM
Tmax [9]: 3 to 4 h
t1/2 [10]: > 240 min
IC50 [11]: 38.1 nM
Stability [12]: 100%
Activity [13]: Active
t1/2 [14]: 80 min
concentration at 2 h [15]: 165 nM
t1/2 [16]: 67.2 min
solubility ([17]; aqueous, read-out: solubility): 1.5 to 14.3 µg/mL (≈ 2.99 to 28.5 µM)
half-life [18]: 306 min
IC50 [19]: > 20 µM
solubility [20]: 1 mg/mL (≈ 1990 µM)
fold change (FC) [21]: 1.24
half-life [22]: 208 min
IC50 [23]: 21.4 nM

Structure (SMILES): NCCCNC(=O)c1ccc(-c2cc(C(=O)O)cc(-n3cc(-c4ccc(C(F)(F)F)cc4)nn3)c2)s1
Ki [24]: 4.34 µM
Activity [13]: Active
Fu [25]: 0.83%

Structure (SMILES): O=C(O)c1cc(-c2ccc(C34CCN(CC3)CC4)cc2)cc(-n2cc(-c3ccc(C(F)(F)F)cc3)nn2)c1
IC50 [33]: > 30 µM
Stability [1]: 79.5%
Cmax [2]: 900 ng/mL
Stability [34]: 89.4%
bioavailability [4]: 100%
IC50 [32]: 105 nM
Drug uptake [5]: 200 to 400 ng/kg
concentration at 4 h [6]: 163 nM
solubility ([7]; aqueous, read-out: solubility): 0.1 to 1.1 µg/mL (≈ 0.193 to 2.12 µM)
Stability [35]: 102%
Tmax [9]: 3 to 4 h
t1/2 [10]: 192 min
Stability [12]: 86.8%
Stability [36]: 106%
t1/2 [14]: 108 min
concentration at 2 h [15]: 206 nM
IC50 [37]: 16.8 µM
t1/2 [16]: 311 min
solubility ([17]; aqueous, read-out: solubility): 2.8 to 14.5 µg/mL (≈ 5.4 to 27.9 µM)
half-life [18]: 276 min
IC50 [19]: > 20 µM
IC50 [38]: > 30 µM
fold change (FC) [21]: -0.09
half-life [22]: 43.2 min
IC50 [23]: 845 nM
IC50 [39]: > 30 µM
Papp [40]: 0.09 ×10⁻⁶ cm/s

Structure (SMILES): C[N+]12CCC(c3ccc(-c4cc(C(=O)O)cc5cc(-c6ccc(C(F)(F)F)cc6)ccc45)cc3)(CC1)CC2
IC50 [32]: 38.3 nM
solubility ([7]; buffer): 1.72 µg/mL
solubility ([17]; buffer): 2.24 µg/mL
Fu [25]: 0.94%
fold change (FC) [21]: 0.24
IC50 [23]: 56.3 nM
Fu [31]: 1.13%

More lines, main results first:

EC50 [26]: > 10 µM
EC50 [27]: > 10 µM
EC50 [28]: > 10 µM
EC50 [29]: > 10 µM
Ki [30]: 3.79 µM
Fu [25]: 1.33%
Fu [31]: 1.25%
Structure (SMILES): O=C(O)c1cc(-c2ccc(C3CCNCC3)cc2)cc(-c2cn(-c3ccc(C(F)(F)F)cc3)nn2)c1
Activity [13]: Active

IC50 [32]: > 100000 nM
Structure (SMILES): O=C(O)c1[nH]c(-c2ccc(C3=CCNCC3)cc2)cc1-n1cc(-c2ccc(C(F)(F)F)cc2)nn1

IC50 [32]: 639 nM
Structure (SMILES): O=C(O)c1cc(-c2ccc(C34CCNCC3C4(F)F)cc2)cc(-n2cc(-c3ccc(C(F)(F)F)cc3)nn2)c1 (stereo not given)

Ki [41]: 510 nM
solubility ([7]; buffer): 2.32 µg/mL (≈ 4.48 µM)
solubility ([17]; buffer): 0.09 µg/mL (≈ 0.174 µM)
Ki [42]: 4.38 µM
Structure (SMILES): CC(=O)N1CCC(c2ccc(-c3cc(C(=O)O)cc4cc(-c5ccc(C(F)(F)F)cc5)ccc34)cc2)CC1
Activity [13]: Active
